High-throughput results deposited in PubChem by The Scripps Research Institute Molecular Screening Center.
CHRM5 PAM = CHRM5 positive allosteric modulation. P08912. CHO-K1 hM5, Fluo-8 calcium, ACh EC20 PAM; 0% = ACh EC20, 100% = ACh EC100. activation, % at 3 µM. actives 0.3% (n = 360,000);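 active = activation above the run cutoff, the mean activation of all test compounds plus 3 SD, cut at about 18% in these data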
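Assay system: CHO-K1 hM5 cells. Also added: acetylcholine at EC20 concentration, added after compound. Dosing: 3 µM, single dose. Times: compound preincubation 140 s before EC20 acetylcholine addition. Signal: Fluo-8 calcium fluorescence. Measure: % activation relative to EC20 and EC100 ACh responses. Repeats: singlicate, one well per test compound.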
M4 PAM = CHRM4 positive allosteric modulation; CHO-K1 hM4/Gqi5, Fluo-8 calcium fluorescence, ACh EC20; 0% = ACh EC20, 100% = maximal ACh; activation, % at 3 µM; AID 624126; actives 0.4% (n = 360,000);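 active = activation above its plate's cutoff, the mean activation of sample wells plus 3 SD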
Target sequence (P08173 whole entry, looked up): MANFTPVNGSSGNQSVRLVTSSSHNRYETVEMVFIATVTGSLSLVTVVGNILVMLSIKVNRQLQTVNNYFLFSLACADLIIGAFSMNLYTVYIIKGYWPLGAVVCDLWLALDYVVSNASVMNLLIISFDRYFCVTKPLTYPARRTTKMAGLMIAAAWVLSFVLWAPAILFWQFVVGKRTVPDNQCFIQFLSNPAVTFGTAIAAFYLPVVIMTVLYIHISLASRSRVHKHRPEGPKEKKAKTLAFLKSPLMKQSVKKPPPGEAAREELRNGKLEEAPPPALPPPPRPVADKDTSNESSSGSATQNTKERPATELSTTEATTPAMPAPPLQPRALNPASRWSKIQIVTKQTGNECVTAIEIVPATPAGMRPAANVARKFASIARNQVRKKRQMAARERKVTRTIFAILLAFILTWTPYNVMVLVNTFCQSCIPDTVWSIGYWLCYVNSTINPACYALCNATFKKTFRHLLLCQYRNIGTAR
CHRM4 antagonist = antagonists of human muscarinic M4 receptor (CHRM4); CHO-hM4 cells, ACh EC80, Fluo-8 calcium fluorescence; inhibition, % at 3 µM; actives 0.73% (n = 360,000); AID 624125;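 active = inhibition above its plate's cutoff, the mean inhibition of sample wells plus 3 SD, cut at about 27% in these data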
M5 antag = CHRM5 antagonism in calcium assay | P08912 | CHO-hM5 cells, Fluo-8 calcium fluorescence, ACh EC80 | inhibition, % at 3 µM | actives 0.59% (n = 360,000) | AID 624040;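 active = inhibition above a per-plate cutoff, the mean of that plate's test compounds plus 3 SD, cut at about 27% in these data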
M5 ag = CHRM5 agonism in calcium assay. P08912. CHO-K1 hM5 cells, Fluo-8 calcium fluorescence; 0% DMSO wells, 100% maximal acetylcholine response. activation, % at 3 µM. actives 0.19% (n = 360,000);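 active = activation above the run's mean over test compounds plus 3 SD, cut at about 23% in these data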;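 also: signal is peak over basal fluorescence ratio across the kinetic read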
CHRM4 agonist = agonists of human muscarinic M4 receptor (CHRM4); activation, % at 3 µM; actives 0.14% (n = 360,000); CHO-K1 hM4/Gqi5, Fluo-8 calcium fluorescence; vehicle 0%, full acetylcholine response 100%; P08173;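 active = activation above the run mean over all test wells plus 3 SD, cut at about 32% in these data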;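 also: peak over basal fluorescence ratio per well then scaled between controls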
Each line names hits and unclear results; the compound was inactive in the other large screens. Hits are enriched below; roughly 1.9% of the tested compounds scored in any of these assays.

O=C(Nc1ncc(Cc2ccc(SC(F)F)cc2)s1)c1ccc(OC(F)F)cc1	M4 PAM 20.8
c1coc(Cn2c(SCc3nc4ccccc4[nH]3)nnc2-c2cnccn2)c1	none
CN(C)S(=O)(=O)c1cccc(NC(=O)c2ccc(COc3ccccc3)cc2)c1	M5 antag 26.9
CC1(C)CC(Cc2ccc(Cl)nc2)N(C(=O)OC(C)(C)C)C1 (stereo not given)	none
CN(C(=O)CN1CCN(c2cc(-c3cccc4oc5ccccc5c34)ncn2)CC1)c1ccccc1	none
CCOC(=O)C1=CCN(S(=O)(=O)c2ccc(C)cc2)C1c1ccc(Cl)c(Cl)c1 (stereo not given)	none
CC(C)NS(=O)(=O)c1ccc(NC(=O)C(C)Oc2ccc(C(=O)c3ccccc3)cc2)cc1 (stereo not given)	CHRM4 antagonist 71, M5 antag 47, M5 ag 65, CHRM4 agonist 117
c1ccc(-c2csc3ncnc(NCC4COc5ccccc5O4)c23)cc1 (stereo not given)	CHRM4 antagonist 38, M5 antag 38
CSc1nc(N)nc(SCC(=O)Nc2cccc(F)c2)c1C#N	M5 antag 42.0
C/C(=N\NC(=O)CSc1nc2ccccc2s1)c1ccco1	CHRM5 PAM 21
CCCOc1ccc(F)cc1-c1cc(C(=O)Nc2ccccc2)[nH]n1	none
Cc1ccccc1C(=O)NNC(=S)NC(=O)c1cccs1	CHRM4 agonist 39
O=C(OCc1ccccc1)N1CCC2CC1c1ccc(N3CCNCC3)cc12 (stereo not given)	none
CCOC(=O)Cn1c2c(c(=N)c3ccccc31)CCC2	CHRM5 PAM 19
CCN(Cc1cc2ccccc2[nH]c1=O)C(=O)C1CCCCC1	none
CCOc1cccc(/C=C(/C#N)c2nc3ccccc3[nH]2)c1OCC(=O)O	none
CN1C(=O)CSC1=Nc1ccc(F)cc1	M4 PAM 14
Cc1ccc(S(=O)(=O)N2[C@@H](CO)CO[C@H]2CC(=O)OCc2ccccc2)cc1	none
O=C(NCCC1=CCCCC1)c1[nH]c(C(F)(F)F)nc1-c1ccccc1	none
Cc1sc(NC(=O)c2cccs2)c(C(N)=O)c1C	M4 PAM 17.5
CN1CCS/C1=C/C=C1/SC(=S)N(Cc2ccccc2)C1=O	none
CN1C[C@@H]2C(c3ccccc3)C3(c4ccc(C#N)cc4)CC2(C3)[C@H]1c1ccccc1 (stereo not given in full)	none
COc1cc(/C=C2\SC(=S)N(C(C(=O)O)c3ccccc3)C2=O)ccc1O (stereo not given)	M5 antag 27, M5 ag 40, CHRM4 agonist 40
COc1ccc(Cn2cc(CN(C)C3CN(Cc4cn(Cc5ccc(OC)cc5)nn4)S(=O)(=O)C3)nn2)cc1 (stereo not given)	none
Cc1cc(C)c(C)c(S(=O)(=O)N2CCN(c3ncnc4sc(C)c(C)c34)CC2)c1C	none
COc1ccccc1CNc1nc(Nc2cccc(-c3cnco3)c2)c2sccc2n1	none
CCOC(=O)C1=CCN(S(=O)(=O)c2ccccc2Cl)C1c1cccc(Br)c1 (stereo not given)	none
O=[N+]([O-])c1ccccc1/C=N/NC1=NCCN1	CHRM5 PAM 19.1
Brc1cccc(OCCCCN2CCCCC2)c1	CHRM4 antagonist 53.4
Cc1ccc(-c2c(C(=O)N/N=C/c3ccsc3)nnn2-c2nonc2N)cc1	M5 ag 26.2
COc1cc2c(cc1OC)CN(C(=O)C1CCCN1S(=O)(=O)c1ccc(F)cc1)CC2 (stereo not given)	M4 PAM 17.0
CCNC(=O)CN(C1CCCCC1)S(C)(=O)=O	M4 PAM 22.3
O=C(O)Cc1ccc(N2N=C(c3ccccc3)CC2=O)cc1	none
Cc1cc2nc(C3CCCCC3)c(Cc3cccc(Cl)c3)n2c(C)c1Br	none
COc1ccc(-c2nc3c(Br)c(N)c(Br)cc3o2)cc1	M4 PAM 29, CHRM4 antagonist 27
CCOC(=O)C1=C[C@@H](C(C)C)N(S(=O)(=O)c2ccc(C)cc2)[C@H]1c1ccc(C(F)(F)F)cc1	none
Nc1nonc1-n1nnc(C(=O)N/N=C/c2ccccc2Cl)c1CN1CCOCC1	M4 PAM 16.4
CCOC(=O)N1CCN(C(=O)c2cc3c(-c4cccc(OC)c4)nn(C)c3s2)CC1	none
CCCCOC(=O)C1=C(C)NC(=O)NC1c1ccc(OC)cc1 (stereo not given)	CHRM5 PAM 18
Nc1c(C(=O)CSc2n[nH]c(-c3ccccc3)n2)c(=O)[nH]c(=O)n1C1CC1	M4 PAM 23
COc1ccc2nc(-c3ccccc3)[nH]c(=O)c2c1	none
O=C1NC(=O)C2(N1)C(=O)c1cccc3cccc2c13 (stereo not given)	CHRM4 antagonist 28.7, M5 ag 36.5, CHRM4 agonist 161.3
CC(Oc1ccccc1)C(=O)Nc1ccc(C(N)=O)cc1 (stereo not given)	none
Cc1cc(N)n(-c2ccc([N+](=O)[O-])cc2)n1	CHRM5 PAM 20.1
CN1CCN(c2ccc(CNS(=O)(=O)c3ccc(F)cc3Cl)cc2)CC1	M4 PAM 19.6
CC(=O)C1=CCC(c2ccccc2)N(Cc2ccccc2)C1 (stereo not given)	none
O=C(CSc1n[nH]c(=O)n1-c1cccnc1)N1CCOCC1	CHRM5 PAM 20
O=C1/C(=C\c2ccc(O)c(O)c2)SC(=S)N1Cc1ccccc1	none
OC(CCN1CCCCC1)c1ccc(-c2ccccc2)cc1 (stereo not given)	none
CN1OC[C@@H]2CN3C(=O)N(c4ccccc4)c4ccccc4[C@@H]3C[C@@H]21	none
COc1ccc(CC(=O)Nc2ccc(S(=O)(=O)Nc3cc(C)nc(C)n3)cc2)cc1OC	none
CN1C(=O)/C(=C/c2ccccc2Cl)Sc2ccc(C(=O)N3CCCC3)cc21	none
COc1ccc(OC)c(NC(=O)C2(C)CCN2C(=O)C2(c3ccc(Cl)cc3)CCC2)c1 (stereo not given)	none
O=C(NC(c1ccccc1)c1ccsc1)C1CCN(CCOc2ccc(Cl)cc2Cl)CC1 (stereo not given)	none
Cc1cc(N2C(=O)C(O)=C(C(=O)c3cccs3)C2c2ccccc2)no1 (stereo not given)	none
CC(=O)Nc1ccc(/C(C)=N/Nc2nc(N3CCOCC3)nc(N3CCOCC3)n2)cc1	none
